In ChEMBL document CHEMBL2311369, “Synthesis and anticonvulsant activity of new phenytoin derivatives” (Eur J Med Chem, 2013):

Tests used:
Mus musculus [1] = assay: Anticonvulsant activity in albino mouse assessed as protection against maximal electroshock-induced seizures measuring mean convulsion threshold at 100 mg/kg, po after 60 mins; format: functional
Procedure, shortened: (§1)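 Adult albino mice (20–25 g, both sexes), groups of six, dosed orally with compound suspended in 1% Tween 80; vehicle controls. 60 min later, ear-electrode current ramped from 1 mA in 0.1 mA/0.2 s steps at 50 Hz until tonic hind-limb extension. Read-out is mean maximal tolerated current (mA), reported as mean ± S.E. of 5–6 animals. One-way ANOVA with Tukey post test versus control.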

Mus musculus [2] = assay: Anticonvulsant activity in albino mouse assessed as protection against subcutaneous metrazol-induced seizures at 100 mg/kg, po administered 60 mins prior challenge measured over 20 mins; format: functional
Procedure, shortened: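 Adult albino mice (20–25 g, both sexes), groups of six, dosed orally with 100 mg/kg; a separate group of six serves as control. Pentylenetetrazole 85 mg/kg given s.c. 60 min after dosing. Each mouse is watched alone for 20 min for tonic-clonic convulsions lasting at least 5 s. Mice without generalized convulsions count as protected; result is % protection.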

Mus musculus [3] = assay: Neurotoxicity in albino mouse assessed as neurological deficit at 100 mg/kg, ip measured after 1 hr for period of 300 seconds by rotarod test; format: toxicity, organism-based; design: dose 100 mg/kg, route intraperitoneal; settings: in vivo
Procedure, shortened: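 Rotarod at 6 rpm with a 3 cm rod. Male albino mice get two training sessions of 10 and 15 min first. Compound given i.p. at 100 mg/kg in 1% Tween 80, groups of six; vehicle-treated controls. Mice are retested 1 h later. Result is % of mice unable to stay on the rod for 300 s.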

Mus musculus [4] = assay: Anticonvulsant activity in albino mouse assessed as protection against maximal electroshock-induced seizures measuring mean convulsion threshold at 30 mg/kg, po after 60 mins; format: functional; procedure, shortened: as §1

SMILES | Activity (Mus musculus [1]) | Activity (Mus musculus [2]) | Activity (Mus musculus [3]) | Activity (Mus musculus [4])
CCn1c(S)nnc1CN1C(=O)NC(c2ccccc2)(c2ccccc2)C1=O | 5.8 mA | 40% |  | 
CCNC(=S)NNC(=O)CN1C(=O)NC(c2ccccc2)(c2ccccc2)C1=O | 5.2 mA | 40% |  | 
O=C1NC(c2ccccc2)(c2ccccc2)C(=O)N1Cc1nnc(S)n1-c1ccccc1 | 6.6 mA | 40% | 33.33% | 
O=C(CN1C(=O)NC(c2ccccc2)(c2ccccc2)C1=O)NNC(=S)Nc1ccccc1 | 8.4 mA | 50% | 0% | 6.143 mA
CCNc1nnc(CN2C(=O)NC(c3ccccc3)(c3ccccc3)C2=O)s1 | 5 mA | 60% |  | 
O=C1NC(=O)C(c2ccccc2)(c2ccccc2)N1 [PHENYTOIN] | 7.25 mA | 80% |  | 
Cc1ccc(Nc2nnc(CN3C(=O)NC(c4ccccc4)(c4ccccc4)C3=O)s2)cc1 | 5.2 mA | 40% |  | 
COc1ccc(-n2c(S)nnc2CN2C(=O)NC(c3ccccc3)(c3ccccc3)C2=O)cc1 | 6.6 mA | 40% | 50% | 
Cc1ccc(NC(=S)NNC(=O)CN2C(=O)NC(c3ccccc3)(c3ccccc3)C2=O)cc1 | 5.8 mA | 60% |  | 
O=C1NC(c2ccccc2)(c2ccccc2)C(=O)N1Cc1nnc(Nc2ccccc2)s1 | 5 mA | 60% |  | 
Cc1ccc(-n2c(S)nnc2CN2C(=O)NC(c3ccccc3)(c3ccccc3)C2=O)cc1 | 6.6 mA | 20% |  | 
COc1ccc(Nc2nnc(CN3C(=O)NC(c4ccccc4)(c4ccccc4)C3=O)s2)cc1 | 4 mA | 20% |  | 
O=C(CN1C(=O)NC(c2ccccc2)(c2ccccc2)C1=O)NNC(=S)Nc1ccc(Cl)cc1 | 5.4 mA | 0% |  | 
O=C1NC(c2ccccc2)(c2ccccc2)C(=O)N1Cc1nnc(S)o1 | 5.5 mA | 80% | 40% | 
O=C1NC(c2ccccc2)(c2ccccc2)C(=O)N1Cc1nnc(S)n1-c1ccc(Cl)cc1 | 6.2 mA | 40% |  | 
COc1ccc(NC(=S)NNC(=O)CN2C(=O)NC(c3ccccc3)(c3ccccc3)C2=O)cc1 | 4 mA | 80% | 16.67% | 
O=C1NC(c2ccccc2)(c2ccccc2)C(=O)N1Cc1nnc(Nc2ccc(Cl)cc2)s1 | 4.25 mA | 0% |  | 
